The target of assay [1] is T1, Catechol O-methyltransferase (Rattus norvegicus) (UniProt P22734).
T1 sequence (whole entry): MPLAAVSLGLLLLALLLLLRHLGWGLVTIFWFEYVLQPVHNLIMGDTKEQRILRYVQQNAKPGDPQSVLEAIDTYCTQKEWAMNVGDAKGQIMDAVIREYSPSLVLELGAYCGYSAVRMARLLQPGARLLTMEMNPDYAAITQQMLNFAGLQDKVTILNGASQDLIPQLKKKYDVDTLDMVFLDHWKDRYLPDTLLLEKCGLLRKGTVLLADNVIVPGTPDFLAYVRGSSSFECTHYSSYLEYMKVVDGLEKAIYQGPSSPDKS
In words: Ability to inhibit Catechol O-methyltransferase from rat liver at a concentration of 1 mM. Inhibition pattern was reported; Competitive kinetics. The procedure, abridged:
(§1)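 COMT purified from male Sprague–Dawley rat liver (180–200 g) through the calcium phosphate step, then reactivated before use by 40 min preincubation at 37 °C in pH 7.6 phosphate buffer with 4 mM DTT. Radiochemical assay: 3,4-dihydroxybenzoic acid variable (0.02–0.20 mM), SAM 0.2 mM plus 0.05 μCi SAM-¹⁴CH₃, Mg²⁺ 1 mM, DTT 4 mM, 100 mM phosphate pH 7.6. Inhibition pattern and Kis/Kii taken from double-reciprocal plots.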

Assay [2] concerns the target T1, Catechol O-methyltransferase (Rattus norvegicus). Briefly: Ability to inhibit Catechol O-methyltransferase kinetic inhibition Kis constant was reported. The procedure, abridged:
as §1

Assay [3] shares this target. In words: Ability to inhibit Catechol O-methyltransferase from rat liver at a concentration of 1 mM. Inhibition pattern was reported; Noncompetitive kinetics. The procedure, abridged:
as §1

Assay [4] has the same target. In words: Ability to inhibit Catechol O-methyltransferase kinetic inhibition Kii constant was reported. The procedure, abridged:
as §1

Assay [5] shares this target. In words: Ability to inhibit Catechol O-methyltransferase from rat liver at a concentration of 1 mM. Inhibition pattern was reported; No inhibitory activity. The procedure, abridged:
as §1

Assay [6] has the same target. In words: Ability to inhibit Catechol O-methyltransferase from rat liver. kinetic inhibition Kii constant was reported. The procedure, abridged:
as §1

The target is the same in assay [7]. In words: Ability to inhibit Catechol O-methyltransferase from rat liver. kinetic inhibition Kis constant was reported. The procedure, abridged:
as §1

Assay [8] has the same target. In words: Ability to inhibit Catechol O-methyltransferase. Following kinetic inhibition constants Kii was reported. The procedure, abridged: as §1
The target is the same in assay [9]. In words: Ability to inhibit Catechol O-methyltransferase. Following kinetic inhibition constants Kis was reported. The procedure, abridged:
as §1

Calls of active or inactive are those of the source. The calls are words filed in the database; no cut-off is given here.

The source of these data is ChEMBL document CHEMBL1122022, “Catechol O-methyltransferase. 10. 5-Substituted 3-hydroxy-4-methoxybenzoic acids (isovanillic acids) and 5-substituted 3-hydroxy-4-methoxybenzaldehydes (isovanillins) as potential inhibitors” (J Med Chem, 1982).

For `COc1c(O)cc(C=O)cc1[N+](=O)[O-]`, in assay [1], the inhibition result is recorded as “Competitive kinetics”. The molecule further had a Kis in [2] of 0.7 µM.

Consider `COc1c(O)cc(C=O)cc1Br`, for which, in assay [3], the inhibition pattern result is reported as “Noncompetitive kinetics”. Further, in assay [4], the Kii stood at 16.5 µM. Besides, the Kis in assay [2] amounted to 31.8 µM.

Regarding `COc1ccc(C=O)cc1O`, the inhibition result in assay [5] was “inactive”.

Regarding `COc1c(O)cc(C(=O)O)cc1N(C)C`, the inhibition entry in assay [5] was “inactive”.

Regarding `COc1c(O)cc(C(=O)O)cc1C#N`, the inhibition pattern result in [3] is listed as “Noncompetitive kinetics”. The Kii in [6] is 571 µM. This molecule also returned a Kis in [7] of 589 µM.

As to `COc1c(N)cc(C(=O)O)cc1O`, the inhibition result in assay [5] is “inactive”.

In the case of `COc1cc(C(=O)O)cc(O)c1OC`, the inhibition pattern entry in assay [3] is “Noncompetitive kinetics”. In addition, in assay [6], the Kii came out at 521 µM. This molecule also yielded a Kis in [7] of 999 µM.

In the case of `COc1c(O)cc(C(=O)O)cc1[N+](=O)[O-]`, the inhibition pattern result in [3] is listed as “Noncompetitive kinetics”. The same molecule gave a Kii in assay [6] of 247 µM. The molecule also showed a Kis in assay [7] of 50.2 µM.

Regarding `COc1c(O)cc(C(=O)O)cc1Cl`, the inhibition entry in [1] is “Competitive kinetics”. The Kis in [7] worked out at 394 µM.

As for `COc1c(O)cc(C=O)cc1I`, the inhibition pattern result in [3] was “Noncompetitive kinetics”. The molecule further returned a Kii in assay [4] of 56.6 µM. The same molecule showed a Kis in assay [2] of 111 µM.

Take `COc1c(O)cc(C(=O)O)cc1I`: the inhibition entry in [5] was “inactive”.

`CCOC(=S)Sc1cc(C=O)cc(O)c1OC`: the inhibition pattern result in assay [3] is on record as “Noncompetitive kinetics”. In assay [8], this molecule had a Kii of 272 µM. Also, the Kis in assay [9] amounted to 885 µM.

For `COc1ccc(C(=O)O)cc1O`, in assay [5], the inhibition entry was “inactive”.

In the case of `COc1c(O)cc(C(=O)O)cc1Br`, the inhibition result in assay [1] is given as “Competitive kinetics”. Further, in assay [7], the Kis is 340 µM.

On to `COc1c(O)cc(C=O)cc1F`, for which, in assay [3], the inhibition result is “Noncompetitive kinetics”. In addition, the Kii in assay [4] came to 48.4 µM. Further, the Kis in assay [2] came out at 56.9 µM.

Regarding `COc1c(O)cc(C=O)cc1O`, the inhibition pattern result in assay [3] is recorded as “Noncompetitive kinetics”. Moreover, in assay [4], the Kii amounted to 16.1 µM. This molecule yielded a Kis in assay [2] of 9.98 µM.

With `COc1c(O)cc(C=O)cc1Cl`, the inhibition pattern result in [3] is given as “Noncompetitive kinetics”. For the same molecule, in assay [4], the Kii amounted to 10.8 µM. Besides, the Kis in assay [2] worked out at 31.6 µM.
